Here are results for 4 molecules from ChEMBL document CHEMBL4138313 (J Med Chem, 2018).

Data set [1] relates to MEF. Put plainly: Cytotoxicity against mouse wild type MEF cells assessed as reduction in cell viability after 4 to 7 days by cell-titer glo assay. The data set is classed as cell-based.
Data set [2] concerns MEF. Put plainly: Cytotoxicity against mouse PARP1 deficient MEF cells assessed as reduction in cell viability after 4 to 7 days by cell-titer glo assay. The class given is cell-based.
Data set [3] relates to MEF. Briefly: Cytotoxicity against mouse PARP2 deficient MEF cells expressing PARP1 assessed as reduction in cell viability after 4 to 7 days by cell-titer glo assay. The data set is classed as cell-based.
Data set [4] can be described thus: Cytotoxicity against human BRCA1-restored UWB1.289 cells assessed as reduction in cell viability after 4 to 7 days by cell-titer glo assay. The data set is classed as cell-based.
Data set [5] is described as follows: Cytotoxicity against human BRCA1-deficient UWB1.289 cells assessed as reduction in cell viability after 4 to 7 days by cell-titer glo assay. The data set is classed as cell-based.
Data set [6] has as its target T1, Poly [ADP-ribose] polymerase tankyrase-1 (Homo sapiens, UniProt O95271).
T1 sequence (O95271 whole entry): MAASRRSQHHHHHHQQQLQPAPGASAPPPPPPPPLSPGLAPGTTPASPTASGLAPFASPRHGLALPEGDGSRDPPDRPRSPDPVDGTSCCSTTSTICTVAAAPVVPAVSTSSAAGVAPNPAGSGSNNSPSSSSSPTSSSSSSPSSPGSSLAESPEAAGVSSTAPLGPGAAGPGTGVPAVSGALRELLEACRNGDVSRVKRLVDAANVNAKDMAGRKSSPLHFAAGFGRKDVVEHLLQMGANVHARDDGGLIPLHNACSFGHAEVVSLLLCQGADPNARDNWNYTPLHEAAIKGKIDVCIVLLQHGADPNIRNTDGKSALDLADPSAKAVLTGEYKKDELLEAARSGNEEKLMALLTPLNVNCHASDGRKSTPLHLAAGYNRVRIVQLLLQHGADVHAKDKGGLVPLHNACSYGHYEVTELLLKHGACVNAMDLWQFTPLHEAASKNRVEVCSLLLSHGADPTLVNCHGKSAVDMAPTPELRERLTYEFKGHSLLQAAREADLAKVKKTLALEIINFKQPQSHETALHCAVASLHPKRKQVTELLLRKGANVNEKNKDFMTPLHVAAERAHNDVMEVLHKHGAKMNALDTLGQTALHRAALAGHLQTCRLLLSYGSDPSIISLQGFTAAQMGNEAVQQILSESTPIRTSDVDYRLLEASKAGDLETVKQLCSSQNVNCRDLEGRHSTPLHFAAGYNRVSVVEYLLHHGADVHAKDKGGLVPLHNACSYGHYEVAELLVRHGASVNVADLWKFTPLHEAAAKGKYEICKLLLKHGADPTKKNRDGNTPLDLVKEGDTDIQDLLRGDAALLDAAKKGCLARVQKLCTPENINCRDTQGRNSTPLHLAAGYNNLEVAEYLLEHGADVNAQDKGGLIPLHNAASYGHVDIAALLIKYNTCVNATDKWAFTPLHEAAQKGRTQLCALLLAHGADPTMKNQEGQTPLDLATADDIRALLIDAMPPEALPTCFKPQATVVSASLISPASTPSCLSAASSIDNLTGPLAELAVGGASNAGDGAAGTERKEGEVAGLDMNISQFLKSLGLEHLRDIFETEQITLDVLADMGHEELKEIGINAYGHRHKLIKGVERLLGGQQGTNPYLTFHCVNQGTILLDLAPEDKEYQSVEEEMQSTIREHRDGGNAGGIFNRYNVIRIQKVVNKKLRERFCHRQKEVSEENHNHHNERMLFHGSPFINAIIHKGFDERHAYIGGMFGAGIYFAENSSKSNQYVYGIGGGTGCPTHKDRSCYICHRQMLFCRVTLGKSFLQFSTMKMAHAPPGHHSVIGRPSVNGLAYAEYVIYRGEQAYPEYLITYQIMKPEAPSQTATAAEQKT
Briefly: Inhibition of human N-terminal GST-tagged TNKS1 (1001 to 1327 residues) expressed in baculovirus infected sf9 cells using histone as substrate after 1 hr by streptavidin-horseradish peroxidase-based luminescence assay.

The target of data set [7] is T2, Poly [ADP-ribose] polymerase tankyrase-2 (Homo sapiens, UniProt Q9H2K2).
T2 sequence (Q9H2K2 whole entry): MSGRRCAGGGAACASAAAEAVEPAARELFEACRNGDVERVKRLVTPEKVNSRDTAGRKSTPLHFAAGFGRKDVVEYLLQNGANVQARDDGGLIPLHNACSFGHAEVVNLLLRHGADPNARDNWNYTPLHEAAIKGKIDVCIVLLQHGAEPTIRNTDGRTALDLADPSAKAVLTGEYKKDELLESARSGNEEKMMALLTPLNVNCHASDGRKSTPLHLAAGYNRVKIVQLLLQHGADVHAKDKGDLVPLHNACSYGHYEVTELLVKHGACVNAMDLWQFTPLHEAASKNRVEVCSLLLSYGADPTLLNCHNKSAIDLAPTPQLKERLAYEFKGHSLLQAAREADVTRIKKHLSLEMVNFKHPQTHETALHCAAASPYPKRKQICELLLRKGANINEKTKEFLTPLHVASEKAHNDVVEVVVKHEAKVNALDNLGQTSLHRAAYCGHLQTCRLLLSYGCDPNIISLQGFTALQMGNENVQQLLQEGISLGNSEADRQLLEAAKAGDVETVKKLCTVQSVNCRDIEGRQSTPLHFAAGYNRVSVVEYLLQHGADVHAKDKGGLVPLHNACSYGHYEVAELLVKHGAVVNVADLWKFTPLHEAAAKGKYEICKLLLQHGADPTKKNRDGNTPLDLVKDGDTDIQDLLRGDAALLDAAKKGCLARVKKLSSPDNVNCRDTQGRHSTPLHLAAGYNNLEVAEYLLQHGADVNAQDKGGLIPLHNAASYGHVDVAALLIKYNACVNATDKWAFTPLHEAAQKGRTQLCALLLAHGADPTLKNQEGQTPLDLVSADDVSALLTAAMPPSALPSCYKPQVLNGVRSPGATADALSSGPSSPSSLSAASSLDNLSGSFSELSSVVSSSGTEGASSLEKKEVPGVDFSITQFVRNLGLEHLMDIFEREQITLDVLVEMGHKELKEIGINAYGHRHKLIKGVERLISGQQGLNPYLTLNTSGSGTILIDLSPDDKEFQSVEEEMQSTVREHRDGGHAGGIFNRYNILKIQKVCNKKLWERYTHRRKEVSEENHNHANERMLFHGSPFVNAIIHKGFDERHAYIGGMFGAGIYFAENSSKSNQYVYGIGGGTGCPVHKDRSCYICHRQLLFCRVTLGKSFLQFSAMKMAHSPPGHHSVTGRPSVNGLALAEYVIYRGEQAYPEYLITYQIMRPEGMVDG
Put plainly: Inhibition of human N-terminal GST-tagged TNKS2 (667 to 1166 residues) expressed in baculovirus infected sf9 cells using histone as substrate after 1 hr by streptavidin-horseradish peroxidase-based luminescence assay.

Data set [8] can be described thus: Safety index, ratio compound EC50 to olaparib EC50 for BRCA1 deficient human UWB1.289 cells. The data set is classed as ADME. The conditions noted are these: BRCA1-deficient UWB1.289 cells, read-out: Ratio EC50. The method in brief:
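UWB1.289 cells were grown in 1:1 MEGM (bullet kit) and RPMI 1640 with 10% FBS and 1% pen/strep, at 37 °C, 5% CO2 and 15% O2. Cells were seeded at 1,000 cells/well and dosed after 24 h at 100–0.016 µM for 4–7 days. Viability was read by CellTiter-Glo luminescence and normalised to the vehicle mean.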

Data set [9] deals with T3, Poly [ADP-ribose] polymerase tankyrase-2 (Homo sapiens) (UniProt Q9H2K2).
T3 sequence (whole entry): T2 sequence (Q9H2K2 whole entry)
Put plainly: Inhibition of human N-terminal GST-tagged TNKS2 (667 to 1166 residues) expressed in baculovirus infected sf9 cells at 10 uM using histone as substrate after 1 hr by streptavidin-horseradish peroxidase-based luminescence assay. The method in brief: (§1)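 Run by an outside contractor using PARP or TNKS kit protocols, in duplicate, at room temperature for 1 h in histone-coated wells. The Tris·HCl pH 8.0 reaction buffer held NAD+, biotinylated NAD+, activated DNA, enzyme and compound. Streptavidin-HRP was then added for 30 min at room temperature, followed by developer reagents and a luminescence read.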

The nature of data set [10]: Cytotoxicity against human OVCAR8 cells assessed as cell survival at 10 uM after 4 to 7 days by cell-titer glo assay. The class given is cell-based, OVCAR-8. The conditions noted are these: OVCAR8 cells, read-out: Activity.
Data set [11] relates to MEF. Put plainly: Cytotoxicity against mouse wild type MEF cells assessed as reduction in cell viability at 0.016 to 100 uM after 4 to 7 days by cell-titer glo assay. The data set is classed as cell-based. The method in brief:
(§2)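 Cells kept at 37 °C, 5% CO2, 15% O2 in RPMI 1640 with 10% FBS and 1% penicillin/streptomycin. Seeded at 1,000 cells/well and dosed 24 h later at 100–0.016 µM. Exposure lasted 4–7 days, then viability was read by CellTiter Glo luminescence. Signal was normalized to percent survival against the mean of vehicle controls. Three repeat experiments.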

Data set [12] relates to MEF. Briefly: Cytotoxicity against mouse PARP1 deficient MEF cells assessed as reduction in cell viability at 0.016 to 100 uM after 4 to 7 days by cell-titer glo assay. The data set is classed as cell-based. Put shortly: as §2
Data set [13] deals with T4, Poly [ADP-ribose] polymerase 1 (Homo sapiens, UniProt P09874). Put plainly: Inhibition of PARP1 (unknown origin) at 10 uM. The method in brief:
as §1

Data set [14] has as its target T4, Poly [ADP-ribose] polymerase 1. Briefly: Binding affinity to PARP1 in human OVCAR8 cells assessed as reduction in [125I]-KX1 binding by gamma counting analysis. The data set is classed as cell-based.

The source made the active and inactive calls. No cut-off for these calls is given here.

T4 sequence (P09874 whole entry): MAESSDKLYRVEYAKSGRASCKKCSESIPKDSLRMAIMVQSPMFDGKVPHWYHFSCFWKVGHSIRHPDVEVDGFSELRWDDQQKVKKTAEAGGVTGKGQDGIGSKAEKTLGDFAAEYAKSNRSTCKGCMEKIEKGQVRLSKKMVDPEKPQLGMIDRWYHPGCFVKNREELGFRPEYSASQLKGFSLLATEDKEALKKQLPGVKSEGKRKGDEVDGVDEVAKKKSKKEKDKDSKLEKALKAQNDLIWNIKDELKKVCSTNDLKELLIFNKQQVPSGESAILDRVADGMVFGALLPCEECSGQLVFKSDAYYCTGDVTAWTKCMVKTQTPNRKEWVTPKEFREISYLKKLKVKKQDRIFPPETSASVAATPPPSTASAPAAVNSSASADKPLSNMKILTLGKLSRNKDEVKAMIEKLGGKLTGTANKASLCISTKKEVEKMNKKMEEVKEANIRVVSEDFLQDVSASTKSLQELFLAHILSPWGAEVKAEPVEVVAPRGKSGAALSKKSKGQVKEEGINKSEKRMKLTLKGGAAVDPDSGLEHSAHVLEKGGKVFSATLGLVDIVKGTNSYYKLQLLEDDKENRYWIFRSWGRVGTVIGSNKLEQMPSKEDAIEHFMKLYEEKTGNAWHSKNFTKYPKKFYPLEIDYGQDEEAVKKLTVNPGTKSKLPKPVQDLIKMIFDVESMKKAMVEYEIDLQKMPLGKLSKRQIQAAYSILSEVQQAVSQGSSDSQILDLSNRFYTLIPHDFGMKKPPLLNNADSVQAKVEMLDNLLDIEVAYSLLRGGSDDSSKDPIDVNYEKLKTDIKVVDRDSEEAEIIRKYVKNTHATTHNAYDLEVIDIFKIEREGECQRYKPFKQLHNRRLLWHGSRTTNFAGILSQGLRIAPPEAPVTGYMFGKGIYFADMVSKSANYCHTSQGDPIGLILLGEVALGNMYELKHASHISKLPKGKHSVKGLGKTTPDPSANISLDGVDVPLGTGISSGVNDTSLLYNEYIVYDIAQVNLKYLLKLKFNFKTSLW

The term EC50 denotes the concentration needed to bring the measured effect to its halfway point. By IC50 is commonly meant the point on the concentration scale where inhibition reaches its midpoint. For `CC(C)(C)OC(=O)N1CCC2(CCN(C(=O)c3cc(Cc4n[nH]c(=O)c5ccccc45)ccc3F)C2)C1` (stereo unspecified), the EC50 in the data set on MEF [1] came out at 17.2 µM; with MEF [2], 46.4 µM; in the data set with MEF [3] it was 23.4 µM; in data set [4] it was 7.4 µM; in data set [5] it was 4.2 µM. Further, the figures for the IC50 in data set [6] and in data set [7] were 1 µM and 0.576 µM, respectively. For the same molecule, the selectivity ratio in data set [8] was 20 to 40. The inhibition entry in data set [9] was “Active”.

Regarding `O=C(c1cc(Cc2n[nH]c(=O)c3ccccc23)ccc1F)N1CC2(C1)CN(C(=O)C1CC1)C2`, in [10], the viability at 10 µM was 80%. For the same molecule, the Activity in the data set on MEF [11] and in the data set on MEF [12] was below 50% in each case. Further, the EC50 came to 59.8 µM in the data set with MEF [3], 12.1 µM in [4] and 1.5 µM in data set [5]. Also, the selectivity ratio in [8] was determined as 7. Besides, in [13], the inhibition entry was “Active”.

`CC(C)(C)OC(=O)N1CCC2(CC1)CCN(C(=O)c1cc(Cc3n[nH]c(=O)c4ccccc34)ccc1F)C2`: the results for the IC50 in data set [14], in [6] and in data set [7] were 1.1 µM, 3 µM and 0.953 µM, respectively. The EC50 was 9.4 µM in the data set on MEF [1]; 45.9 µM in the data set with MEF [2]; 31.6 µM with MEF [3]; 6.2 µM in [4]; 8.4 µM in data set [5]. For the same molecule, the selectivity ratio in data set [8] lay in the range of 20 to 40. In addition, the inhibition entry in data set [9] is “Active”.

Take `CC(C)(C)OC(=O)N1CCC2(CC1)CCN(C(=O)c1cc(Cc3n[nH]c(=O)c4ccccc34)ccc1F)CC2`: the concentration for a half-maximal effect (EC50) with MEF [1] is 16.9 µM; with MEF [2], 43.4 µM; with MEF [3], 19.2 µM; in [4] it was 4 µM; in [5], 2.7 µM. For the same molecule, the IC50 turned out to be 5.7 µM in [6] and 2.8 µM in [7]. In addition, the selectivity ratio in [8] lay in the range of 20 to 40. Moreover, the inhibition result in data set [9] is “Active”.
